How the values were obtained:
[1] = test system: CFA‐induced mechanical allodynia in rats; conditions: cited from earlier work; for mechanical allodynia on CFA‐induced inflammatory pain: rats
[2] = test system: partial sciatic nerve ligation‐induced mechanical allodynia; conditions: rats; cited from earlier work
[3] = test system: spinal nerve ligation‐induced mechanical allodynia; conditions: rats; single systemic administration; cited from earlier work
motor coordination = conditions: ref 17 (Watabiki et al (2017)); cited from earlier work
[4] = test system: formalin‐induced pain responses in rats; assay: Formalin test; type: in vivo; conditions: rat; for formalin‐induced pain responses, early phase: 0 to 10 minutes; for formalin‐induced pain responses, late phase: 10 to 45 minutes
Summary of the method: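 Male Wistar rats received oral dosing 1 h before injection: test compound in 0.5% HPMC or pregabalin in saline, 10 mL/kg. Then 0.5% formalin (50 µL) was injected into the left hind‐paw plantar surface. Flinching, licking and biting time was scored manually over 45 min: early phase 0–10 min, late phase 10–45 min. n=6, mean ± SEM; Dunnett's or Student's t‐test.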

[5] = test system: CCI‐induced mechanical allodynia in rats; assay: CCI‐induced neuropathic pain; type: in vivo; conditions: rat, 4 hours
Summary of the method: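 Male Sprague‐Dawley rats. Under anesthesia, the left sciatic nerve was loosely tied with four ligatures at 1 mm intervals; in shams the right nerve was exposed but not ligated. On day 14 after surgery, the test compound (0.5% HPMC suspension) or pregabalin (saline) was given orally at 10 mL/kg 4 h before PWT. PWT was measured by von Frey up‐down method. n=8, mean ± SEM; Steel's or Wilcoxon test.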

[6] = test system: motor coordination in rats; assay: Motor coordination; type: in vivo; conditions: rat, p.o., cut‐off 200 s
Summary of the method: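 Male Sprague‐Dawley rats were trained at 20 rpm on 2 consecutive days, up to five trials, until they walked ≥200 s. They were retrained in two sessions on test day; rats reaching the criterion once were used. Time on the rod (cut‐off 200 s) was recorded 1 h after the oral test compound or 2 h after pregabalin. n=10, mean ± SEM; Steel's test.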

[7] = test system: formalin‐induced pain responses in rats; conditions: ref 34 (Maione et al (2007)); cited from earlier work
human FAAH = target: T1, human FAAH (Homo sapiens, UniProt O00519); assay: FAAH inhibition, human microsomes; type: biochemical
T1 sequence (O00519 1-579): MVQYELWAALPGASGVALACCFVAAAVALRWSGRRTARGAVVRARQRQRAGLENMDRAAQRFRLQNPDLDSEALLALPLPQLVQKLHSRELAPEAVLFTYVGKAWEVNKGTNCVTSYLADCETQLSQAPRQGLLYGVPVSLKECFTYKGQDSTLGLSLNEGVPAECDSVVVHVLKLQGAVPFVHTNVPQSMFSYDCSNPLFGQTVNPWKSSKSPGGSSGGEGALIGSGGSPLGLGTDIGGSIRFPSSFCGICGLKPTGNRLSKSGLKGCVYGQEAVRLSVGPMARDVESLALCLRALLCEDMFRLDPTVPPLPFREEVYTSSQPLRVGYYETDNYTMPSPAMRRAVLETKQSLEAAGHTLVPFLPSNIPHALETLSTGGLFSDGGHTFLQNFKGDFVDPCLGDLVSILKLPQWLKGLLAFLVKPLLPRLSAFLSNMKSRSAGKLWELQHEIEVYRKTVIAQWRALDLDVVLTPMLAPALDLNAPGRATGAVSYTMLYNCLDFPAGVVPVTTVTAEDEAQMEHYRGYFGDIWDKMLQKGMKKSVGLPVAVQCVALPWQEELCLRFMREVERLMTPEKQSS

rat FAAH = target: T2, rat FAAH (Rattus norvegicus, UniProt P97612); assay: FAAH inhibition, rat brain microsomes, AAMCA fluorescence, IC50; type: biochemical
T2 sequence (P97612 1-579): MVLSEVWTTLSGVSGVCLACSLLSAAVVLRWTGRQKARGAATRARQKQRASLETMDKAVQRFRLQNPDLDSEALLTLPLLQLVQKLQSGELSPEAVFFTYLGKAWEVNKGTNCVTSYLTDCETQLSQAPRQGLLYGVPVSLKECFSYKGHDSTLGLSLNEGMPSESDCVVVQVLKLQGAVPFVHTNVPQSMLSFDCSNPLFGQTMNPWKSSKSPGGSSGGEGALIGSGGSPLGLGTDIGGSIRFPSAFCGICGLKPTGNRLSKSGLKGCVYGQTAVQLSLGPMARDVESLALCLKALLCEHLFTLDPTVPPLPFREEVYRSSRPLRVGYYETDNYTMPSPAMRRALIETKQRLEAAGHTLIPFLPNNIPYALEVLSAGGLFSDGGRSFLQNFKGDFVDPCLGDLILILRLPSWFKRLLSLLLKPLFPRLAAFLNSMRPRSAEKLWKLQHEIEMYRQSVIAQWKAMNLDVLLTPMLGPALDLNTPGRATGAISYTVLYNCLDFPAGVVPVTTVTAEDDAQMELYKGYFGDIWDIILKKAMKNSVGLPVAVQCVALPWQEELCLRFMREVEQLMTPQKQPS

[8] = target: T3, human monoacylglycerol lipase (MAGL) (Homo sapiens, UniProt Q99685); assay: MAGL inhibitor screening assay kit; type: biochemical; conditions: 30 μmol/L
T3 sequence (Q99685 1-303): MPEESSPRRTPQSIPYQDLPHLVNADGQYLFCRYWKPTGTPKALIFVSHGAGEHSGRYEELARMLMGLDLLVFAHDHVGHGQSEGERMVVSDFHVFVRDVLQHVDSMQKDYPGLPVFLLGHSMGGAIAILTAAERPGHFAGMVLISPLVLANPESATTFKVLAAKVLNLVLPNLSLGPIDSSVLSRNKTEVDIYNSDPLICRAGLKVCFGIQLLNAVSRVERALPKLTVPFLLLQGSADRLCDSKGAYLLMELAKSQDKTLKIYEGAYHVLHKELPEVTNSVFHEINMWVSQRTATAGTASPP

5-HT2B (h) = 5-HT2B (h) (Homo sapiens, UniProt P41595); assay: Cerep BioPrint profiling and follow-up IC50; type: binding
PAF (h) = PAF (h) (Homo sapiens, UniProt P25105); assay: Cerep BioPrint profiling and follow-up IC50; type: binding
[9] = Pharmacokinetic study in rats; type: in vivo; conditions: male, Sprague-Dawley, rat, plasma
Summary of the method: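 Male Sprague‐Dawley rats. IV dose: 1 mg/kg in 40% dimethylacetamide/40% PEG400/20% water (1 mL/kg). Oral doses: 0.3, 1, 3 mg/kg as 0.5% HPMC suspension. Serial plasma was obtained by centrifugation (2,150g, 15 min, 4°C), extracted with ethyl acetate by supported‐liquid extraction, and reconstituted in 45% acetonitrile/55% 10 mmol/L ammonium acetate. Analysis by LC‐MS/MS; noncompartmental parameters.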

[10] = test system: AEA concentrations in rat brain; assay: AEA concentrations in rat brain; type: in vivo
[11] = test system: CFA‐induced mechanical allodynia in rats; assay: CFA‐induced inflammatory pain; type: in vivo; conditions: rat, 1 and 4 hours after administration
Summary of the method: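 Male Sprague‐Dawley rats received 50% CFA intraplantar (0.1 mL, right hind paw). PWT was measured 5 days later by von Frey up‐down method. The test compound (0.5% HPMC suspension) was dosed orally 1 h before PWT. Naproxen (0.5% methylcellulose) was dosed orally 4 h before PWT. Dosing volume 10 mL/kg. n=9, mean ± SEM; Steel's or Wilcoxon test.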

catalepsy in rats = assay: Catalepsy; type: in vivo; conditions: rat, cut‐off 90 s
catalepsy = conditions: ref 13 (Ahn et al (2011)); cited from earlier work
[12] = 30 mg/kg p.o. 1 hour before formalin

Chain of 5-HT2B (h) (P41595 whole entry): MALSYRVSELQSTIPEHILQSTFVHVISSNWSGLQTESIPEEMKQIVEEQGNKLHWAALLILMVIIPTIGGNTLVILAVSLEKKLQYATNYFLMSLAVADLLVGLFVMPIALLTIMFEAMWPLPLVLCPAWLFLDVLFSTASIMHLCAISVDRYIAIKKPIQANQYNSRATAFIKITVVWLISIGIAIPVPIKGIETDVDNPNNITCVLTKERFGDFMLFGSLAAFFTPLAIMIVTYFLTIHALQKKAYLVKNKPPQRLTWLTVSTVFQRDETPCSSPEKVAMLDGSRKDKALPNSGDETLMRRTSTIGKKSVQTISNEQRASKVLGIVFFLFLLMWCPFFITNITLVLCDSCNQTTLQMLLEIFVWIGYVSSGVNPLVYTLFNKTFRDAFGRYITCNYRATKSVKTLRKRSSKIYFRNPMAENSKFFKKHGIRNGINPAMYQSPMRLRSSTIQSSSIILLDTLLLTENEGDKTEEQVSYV
Chain of PAF (h) (P25105 whole entry): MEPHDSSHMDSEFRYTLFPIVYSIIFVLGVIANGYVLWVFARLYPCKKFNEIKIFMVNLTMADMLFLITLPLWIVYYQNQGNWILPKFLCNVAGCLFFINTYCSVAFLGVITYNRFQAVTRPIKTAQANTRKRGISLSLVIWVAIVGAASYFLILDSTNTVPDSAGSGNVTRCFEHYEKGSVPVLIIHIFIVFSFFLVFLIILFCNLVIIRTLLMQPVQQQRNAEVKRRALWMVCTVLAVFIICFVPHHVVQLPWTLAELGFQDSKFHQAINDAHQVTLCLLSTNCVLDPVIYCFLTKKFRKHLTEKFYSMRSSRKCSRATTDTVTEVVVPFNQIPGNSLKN

Structure (SMILES): O=C(Nc1cccnc1)N1CCC(Cc2cccc(Oc3ccc(C(F)(F)F)cn3)c2)CC1 [PF‐3845, N‐3‐pyridinyl‐4‐[[3‐[[5‐(trifluoromethyl)‐2‐pyridinyl]oxy]phenyl]methyl]‐1‐piperidinecarboxamide]
- mechanical allodynia on CFA‐induced inflammatory pain [1]: improved mechanical allodynia

Structure (SMILES): NC(=O)c1cccc(-c2cccc(OC(=O)NC3CCCCC3)c2)c1 [URB597, (3'‐(aminocarbonyl)[1,1'‐biphenyl]‐3‐yl)‐cyclohexylcarbamate]
- partial sciatic nerve ligation‐induced mechanical allodynia [2]: had no improvement
- spinal nerve ligation‐induced mechanical allodynia [3]: improved

Structure (SMILES): O=C(Nc1ccccc1)C1CCN(C(=O)Oc2cccnc2)CC1 [ASP8477, 3‐pyridyl 4‐(phenylcarbamoyl)piperidine‐1‐carboxylate]
- effect on motor coordination (motor coordination): did not affect motor coordination up to 30 mg/kg

Structure (SMILES): CC(C)C[C@H](CN)CC(=O)O [Pregabalin, 3(S)‐(aminomethyl)‐5‐methylhexanoic acid, reference compound]
- formalin‐induced pain responses, early phase [4, 12]: Neither PKM‐833 nor pregabalin changed
- formalin‐induced pain responses, late phase [4, 12]: significantly reduced
- mechanical allodynia (PWT), CCI‐induced neuropathic pain ([5]; pregabalin 30 mg/kg p.o.): significantly antagonized
- Duration (s) on rotarod ([6]; 10 mg/kg, 2 h): 199 ± 1 s
- Duration (s) on rotarod ([6]; 30 mg/kg, 2 h): 167 ± 14 s

Structure (SMILES): CCCCC/C=C\C/C=C\C/C=C\C/C=C\CCCC(=O)NCCc1c[nH]c2ccc(O)cc12 [AA‐5‐HT, N‐arachidonoyl‐serotonin]
- formalin‐induced pain responses [7]: significantly decreased formalin‐induced pain responses only in the late phase

Structure (SMILES): O=C(Nc1cccnn1)N1CCN([C@@H]2CCOc3cc(C(F)(F)F)ccc32)CC1 [PKM‐833, (R)‐N‐(pyridazin‐3‐yl)‐4‐(7‐(trifluoromethyl)chroman‐4‐yl)piperazine‐1‐carboxamide]
- IC50 (human FAAH): 8.8 ± 3 nM
- selectivity against other molecular targets (human FAAH; FAAH versus 137 other molecular targets): more than 200 fold
- IC50 (rat FAAH): 10 ± 3 nM
- inhibition of human MAGL [8]: did not inhibit
- IC50 (5-HT2B (h)): 6400 nM
- IC50 (PAF (h)): 2300 nM
- half-life ([9]; iv, 1 mg/kg): 5.8 h
- bioavailability ([9]; po): 41 to 91%
- AEA concentrations in rat brain, time course ([10]; 1 mg/kg p.o., 1 to 48 hours before decapitation): significantly elevated for 8 hours but not at 24 and 48 hours
- AEA concentrations in rat brain, dose dependence ([10]; 0.3‐3 mg/kg p.o., 1 hour before decapitation): significant effects at doses of 1 and 3 mg/kg
- formalin‐induced pain responses, late phase ([4]; 3 mg/kg p.o. 1 hour before formalin): significantly reduced
- formalin‐induced pain responses, early phase ([4]; 0.3‐3 mg/kg p.o. 1 hour before formalin): Neither PKM‐833 nor pregabalin changed
- mechanical allodynia (PWT), CFA‐induced inflammatory pain ([11]; 0.3 to 3 mg/kg p.o.): significantly suppressed
- mechanical allodynia (PWT), CCI‐induced neuropathic pain ([5]; PKM‐833 30 mg/kg p.o. (3‐30 mg/kg tested)): did not attenuate
- Duration (s), catalepsy (catalepsy in rats; 10 mg/kg, p.o., 1 h): 0.5 ± 0.1 s
- Duration (s), catalepsy (catalepsy in rats; 10 mg/kg, p.o., 4 h): 3.7 ± 1.9 s
- Duration (s), catalepsy (catalepsy in rats; 30 mg/kg, p.o., 1 h): 0.8 ± 0.2 s
- Duration (s), catalepsy (catalepsy in rats; 30 mg/kg, p.o., 4 h): 1.0 ± 0.3 s
- Duration (s) on rotarod ([6]; 10 mg/kg, 1 h): 200 ± 0 s
- Duration (s) on rotarod ([6]; 30 mg/kg, 1 h): 195 ± 6 s

Structure (SMILES): O=C(Nc1cccnn1)N1CCC(=Cc2cccc(Oc3ccc(C(F)(F)F)cn3)c2)CC1 [PF‐04457845, N‐pyridazin‐3‐yl‐4‐(3‐{[5‐(trifluoromethyl)pyridin‐2‐yl]oxy}benzylidene)piperidine‐1‐carboxamide]
- mechanical allodynia on CFA‐induced inflammatory pain [1]: improved mechanical allodynia
- minimum effective dose in CFA‐induced inflammatory pain ([1]; ref 13 (Ahn et al (2011))): 0.1 mg/kg
- effects on catalepsy (catalepsy): no effects on catalepsy up to 100‐fold higher dose

Structure (SMILES): COc1ccc2cc([C@H](C)C(=O)O)ccc2c1 [Naproxen, (S)‐(+)‐6‐methoxy‐α‐methyl‐2‐naphthaleneacetic acid, reference compound]
- mechanical allodynia (PWT), CFA‐induced inflammatory pain ([11]; 15 mg/kg p.o.): significantly suppressed

Structure (SMILES): CS(=O)(=O)O.Cc1c(C(=O)c2cccc3ccccc23)c2cccc3c2n1[C@H](CN1CCOCC1)CO3 [WIN 55,212‐2, (R)‐(+)‐(2,3; dihydro‐5‐methyl‐3‐(4‐morpholinylmethyl)pyrrolo[1.2.3‐de]‐1,4‐benzoxazin‐6‐yl)‐1‐naphthalenylmethanone mesylate, reference compound]
- Duration (s), catalepsy (catalepsy in rats; 3 mg/kg, s.c., 1 h): 13 ± 2 s
- Duration (s), catalepsy (catalepsy in rats; 3 mg/kg, s.c., 4 h): 77 ± 7 s

— publication PMC7043261 (Pharmacology Research & Perspectives, 2020)
